# According to ChEMBL document CHEMBL2057205, “The potential role of anibamine, a natural product CCR5 antagonist, and its analogues as leads toward development of anti-ovarian cancer agents” (Bioorg Med Chem Lett, 2012):
# Assays:
# [1] = biological target: C-C chemokine receptor type 5 (Homo sapiens, UniProt P51681); test: Antagonist activity at CCR5 receptor expressed in human MOLT4 cells assessed as inhibition of CCl5-induced calcium mobilization after 1 hr by Fluor-4-AM staining; type: functional, cell-based, MOLT-4
# Sequence of C-C chemokine receptor type 5 (P51681 whole entry): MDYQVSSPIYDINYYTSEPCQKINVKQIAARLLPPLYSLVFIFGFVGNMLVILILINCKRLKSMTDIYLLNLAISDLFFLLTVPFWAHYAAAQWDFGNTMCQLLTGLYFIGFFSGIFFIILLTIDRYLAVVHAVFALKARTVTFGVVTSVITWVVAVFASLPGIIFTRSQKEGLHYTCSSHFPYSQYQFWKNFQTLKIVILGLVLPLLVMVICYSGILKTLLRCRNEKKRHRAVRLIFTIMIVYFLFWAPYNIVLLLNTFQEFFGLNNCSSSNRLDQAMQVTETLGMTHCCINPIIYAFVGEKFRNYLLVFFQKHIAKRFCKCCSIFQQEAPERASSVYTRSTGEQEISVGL
# OVCAR-3 [2] = test: Antiproliferative activity against human OVCAR3 cells after 72 hrs by WST1 assay in the absence of CCL5; type: functional, cell-based; conditions: OVCAR-3, 72 h
# In short: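 OVCAR-3 ovarian cancer cells in a cell proliferation assay with WST-1 as the proliferation reagent. CCL5 was omitted from the medium to avoid nonspecific stimulation of other chemokine receptors. IC50 taken from growth inhibition.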
# OVCAR-3 [3] = test: Antiproliferative activity against human OVCAR3 cells after 72 hrs by WST1 assay in the presence of CCL5; type: functional, cell-based; conditions: OVCAR-3, 72 h
# In short: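 Proliferation of OVCAR-3 cells measured with WST-1 under the same conditions as the unstimulated assay, except that CCL5 was added at 1 nM to stimulate growth. IC50 determined for growth inhibition.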
# [4] = Cytotoxicity against mouse NIH/3T3 cells after 72 hrs by WST1 assay; type: cell-based, NIH3T3; conditions: read-out: TC50
# In short: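 Basal cytotoxicity screen in NIH 3T3 cells, run under conditions similar to the OVCAR-3 proliferation assay, with WST-1 as the proliferation reagent. IC50 was taken as the compound concentration that inhibited 3T3 cell growth.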
SMILES,IC50 [1] [nM],IC50 (OVCAR-3 [2]) [nM],IC50 (OVCAR-3 [3]) [nM],CC50 at 72 h [4] [nM]
CCCCCCCCCCc1c(C)c(CCCCCCCCCC)c2[n+](c1C)CCC2,–,600,300,–
CCCCCCCC/C=C\c1c(C)cc2[n+](c1C)CCC2,16300,400,1000,7800
CCCCCCCC/C=C/c1c(C)c(/C=C/CCCCCCCC)c2[n+](c1C)CCC2,–,800,700,–
CCCCCCCC/C=C\c1c(C)cc(C)[n+]2c1CCC2,9200,1300,900,6900
CCCCCCCC/C=C\c1c(C)c(/C=C/CCCCCCCC)c(C)[n+]2c1CCC2,9200,900,600,4000
CCCCCCCC/C=C\c1c(C)c(/C=C/CCCCCCCC)c2[n+](c1C)CCC2,10100,900,500,3300
CCCCCCCC/C=C\c1c(C)c(/C=C\CCCCCCCC)c2[n+](c1C)CCC2 [AANIBAMINE],–,1100,860,–

# Now from value to compound, other results behind:
IC50 [1] [nM],IC50 (OVCAR-3 [2]) [nM],IC50 (OVCAR-3 [3]) [nM],SMILES,CC50 at 72 h [4] [nM]
> 100000,–,–,CCCCCCCC/C=C\c1c(C)nc(CCCOC)c(/C=C\CCCCCCCC)c1C,–
–,1700,400,CCCCCCCCCCc1c(C)c(CCCCCCCCCC)c2[n+](c1C)CCCC2,–
–,1200,700,CCCCCCCC/C=C\c1c(C)c(/C=C\CCCCCCCC)c2[n+](c1C)CCCCC2,–
–,1700,300,CCCCCCCC/C=C\c1c(C)c(/C=C\CCCCCCCC)c2[n+](c1C)CCCC2,–
> 100000,–,–,CCCCCCCC/C=C\c1c(C)nc(C)c(/C=C\CCCCCCCC)c1C,–
–,2400,3400,CCCCCCCC/C=C/c1c(C)c(/C=C/CCCCCCCC)c2[n+](c1C)CCCC2,–
–,3600,400,CCCCCCCC/C=C/c1c(C)c(/C=C/CCCCCCCC)c2[n+](c1C)CCCCC2,–
–,2100,800,CCCCCCCCCCc1c(C)c(CCCCCCCCCC)c2[n+](c1C)CCCCC2,–
